# ChEMBL document CHEMBL4043182, “On the synthesis of quinone-based BODIPY hybrids: New insights on antitumor activity and mechanism of action in cancer cells” (Bioorg Med Chem Lett, 2017)
# Key:
# SF-295 = experiment: Induction of oxidative stress in human SF295 cells assessed as GSH to GSSG ratio at 5 uM treated 24 hrs post NAC addition measured after 24 hrs by spectrophotometric analysis (reference value: 2.34 +/- 0.56 microg/mg); format: functional
# Method in brief: (§1)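 Cells were pretreated 24 h with 5 mM NAC, then exposed 24 h to test compound at 5 µM. Controls received 0.1% DMSO. Extracts were prepared by sonication and HClO4 precipitation, then neutralized with KOH. Total glutathione was read by DTNB/glutathione reductase/NADPH rate at 412 nm. GSSG was measured after 4-vinylpyridine (0.1%, 1 h, RT) and GSH derived by difference. Values are normalized to protein, triplicates, three independent runs.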
# L929 = experiment: Antiproliferative activity against mouse L929 cells after 72 hrs by MTT assay; format: cell-based; details: L929, 72 h
# Method in brief: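 MTT reduction: cancer lines plated at 0.7×10^5 to 0.3×10^6 cells/well, V79 and L929 fibroblasts at 0.5×10^5 cells/well. Compounds in DMSO (0.1%) were given for 24 h at 0.04–40.92 µM or 72 h at 0.04–8.19 µM. Fresh medium with 0.5 mg/mL MTT was added for 3 h, then formazan was dissolved in DMSO and read at 595 nm as % of control. IC50 came from nonlinear regression with 95% CI. Doxorubicin (0.001–1.06 µM) was the positive control. Triplicate, ≥3 repeats.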
# PC-3 [1] = experiment: Induction of oxidative stress in human PC3 cells assessed as total GSSG levels at 5 uM after 24 hrs by spectrophotometric analysis (reference value: 1.11 +/- 0.12 microg/mg); format: functional
# PC-3 [2] = experiment: Induction of oxidative stress in human PC3 cells assessed as total GSSG levels at 5 uM treated 24 hrs post NAC addition measured after 24 hrs by spectrophotometric analysis (reference value: 1.11 +/- 0.12 microg/mg); format: functional; method in brief: as §1
smiles,measurement,setting,value
CC1(C)OC2=C(C(=O)C(=O)c3ccccc32)C1n1cc(CNC2=[N+]3C(=C(c4ccccc4)c4ccc(Cl)n4[B-]3(F)F)C=C2)nn1 (centres undefined),Activity,SF-295,2.82 µg/mg
same,IC50,L929,920 nM
same,Activity,PC-3 [1],2.16 µg/mg
same,Activity,PC-3 [2],1.07 µg/mg
